Measurements from ChEMBL document CHEMBL1143520, “Bicyclic amidine inhibitors of nitric oxide synthase: discovery of perhydro-iminopyrindine and perhydro-iminoquinoline as potent, orally active inhibitors of inducible nitric oxide synthase” (Bioorg Med Chem Lett, 2005).
pIC50: −log10 of the molar value.

Columns and labels:
[1] = test system: Rattus norvegicus; assay: Effective dose causing 50% reduction in plasma nitrite relative to control animals after intravenous administration in LPS treated rats; type: functional
Method in brief: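 Rat endotoxin model: LPS challenge, then iv dosing 2 h after LPS. Plasma collected 5 h after LPS. Nitrate converted to nitrite with nitrate reductase, then total nitrite/nitrate measured fluorometrically.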

[2] = molecular target: Nitric oxide synthase, inducible (Homo sapiens, UniProt P35228); assay: Inhibitory activity against human Inducible nitric oxide synthase (iNOS)
[3] = molecular target: T1, Nitric oxide synthase 3 (Homo sapiens, UniProt P29474); assay: Inhibitory activity against human Endothelial nitric oxide synthase (eNOS)
T1 sequence (P29474 whole entry): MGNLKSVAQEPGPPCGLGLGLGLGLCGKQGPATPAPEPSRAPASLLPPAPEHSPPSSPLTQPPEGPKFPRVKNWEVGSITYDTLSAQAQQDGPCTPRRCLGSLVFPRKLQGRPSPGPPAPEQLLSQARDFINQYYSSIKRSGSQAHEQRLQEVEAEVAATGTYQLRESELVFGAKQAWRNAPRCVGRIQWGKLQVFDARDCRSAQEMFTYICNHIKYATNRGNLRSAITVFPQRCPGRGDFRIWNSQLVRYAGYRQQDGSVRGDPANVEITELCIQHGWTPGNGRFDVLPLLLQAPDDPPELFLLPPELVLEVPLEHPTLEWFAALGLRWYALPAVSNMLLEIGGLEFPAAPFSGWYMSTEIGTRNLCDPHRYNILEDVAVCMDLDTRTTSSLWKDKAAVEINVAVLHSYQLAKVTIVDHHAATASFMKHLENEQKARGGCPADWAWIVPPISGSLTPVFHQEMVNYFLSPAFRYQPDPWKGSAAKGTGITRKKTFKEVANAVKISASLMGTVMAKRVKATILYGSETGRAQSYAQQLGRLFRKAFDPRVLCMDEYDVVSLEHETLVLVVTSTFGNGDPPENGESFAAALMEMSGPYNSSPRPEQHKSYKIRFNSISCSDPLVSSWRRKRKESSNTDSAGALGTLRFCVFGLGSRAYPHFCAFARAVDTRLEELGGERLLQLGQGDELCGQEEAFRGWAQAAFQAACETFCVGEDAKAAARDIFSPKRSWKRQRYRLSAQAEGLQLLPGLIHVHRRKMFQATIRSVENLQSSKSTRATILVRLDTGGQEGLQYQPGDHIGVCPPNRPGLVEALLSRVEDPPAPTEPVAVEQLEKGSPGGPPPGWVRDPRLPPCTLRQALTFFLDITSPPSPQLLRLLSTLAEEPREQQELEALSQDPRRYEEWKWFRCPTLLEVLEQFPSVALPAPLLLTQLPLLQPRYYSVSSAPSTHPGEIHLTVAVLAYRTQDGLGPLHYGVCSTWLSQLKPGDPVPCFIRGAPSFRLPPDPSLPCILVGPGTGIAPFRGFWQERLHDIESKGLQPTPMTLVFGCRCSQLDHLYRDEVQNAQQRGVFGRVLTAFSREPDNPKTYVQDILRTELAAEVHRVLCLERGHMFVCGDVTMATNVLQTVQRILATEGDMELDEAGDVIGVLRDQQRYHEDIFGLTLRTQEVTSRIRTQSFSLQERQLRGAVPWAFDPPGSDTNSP

[4] = molecular target: Nitric oxide synthase 1 (Homo sapiens, UniProt P29475); assay: Inhibitory activity against human Neuronal nitric oxide synthase (nNOS)
[5] = molecular target: Nitric oxide synthase (inducible and endothelial) (Homo sapiens) (UniProt P35228+P29474); assay: Selectivity measured as the ratio of eNOS IC50/iNOS IC50; type: protein assay
[6] = test system: Rattus norvegicus; assay: Percentage inhibition of plasma nitrite/nitrate after peroral administration of 10 mg/kg of compound to rats 1 hr prior to LPS treating; type: functional; details: route oral
Method in brief: (§1)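 Rats given 10 mg/kg po at set times before LPS challenge. Plasma nitrate/nitrite measured 5 h after LPS: nitrate reduced to nitrite by nitrate reductase, then fluorometric nitrite read-out. Reported as % inhibition of plasma NOx.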

[7] = test system: Rattus norvegicus; assay: Percentage inhibition of plasma nitrite/nitrate after peroral administration of 10 mg/kg of compound to rats 2 hr prior to LPS treating; type: functional; details: route oral; method in brief: as §1
[8] = test system: Rattus norvegicus; assay: Percentage inhibition of plasma nitrite/nitrate after peroral administration of 10 mg/kg of compound to rats 4 hr prior to LPS treating; type: functional; details: route oral; method in brief: as §1
[9] = test system: Rattus norvegicus; assay: Percentage inhibition of plasma nitrite/nitrate after peroral administration of 10 mg/kg of compound to rats 16 hr prior to LPS treating; type: functional; details: route oral; method in brief: as §1

Chain of Nitric oxide synthase, inducible (P35228 whole entry): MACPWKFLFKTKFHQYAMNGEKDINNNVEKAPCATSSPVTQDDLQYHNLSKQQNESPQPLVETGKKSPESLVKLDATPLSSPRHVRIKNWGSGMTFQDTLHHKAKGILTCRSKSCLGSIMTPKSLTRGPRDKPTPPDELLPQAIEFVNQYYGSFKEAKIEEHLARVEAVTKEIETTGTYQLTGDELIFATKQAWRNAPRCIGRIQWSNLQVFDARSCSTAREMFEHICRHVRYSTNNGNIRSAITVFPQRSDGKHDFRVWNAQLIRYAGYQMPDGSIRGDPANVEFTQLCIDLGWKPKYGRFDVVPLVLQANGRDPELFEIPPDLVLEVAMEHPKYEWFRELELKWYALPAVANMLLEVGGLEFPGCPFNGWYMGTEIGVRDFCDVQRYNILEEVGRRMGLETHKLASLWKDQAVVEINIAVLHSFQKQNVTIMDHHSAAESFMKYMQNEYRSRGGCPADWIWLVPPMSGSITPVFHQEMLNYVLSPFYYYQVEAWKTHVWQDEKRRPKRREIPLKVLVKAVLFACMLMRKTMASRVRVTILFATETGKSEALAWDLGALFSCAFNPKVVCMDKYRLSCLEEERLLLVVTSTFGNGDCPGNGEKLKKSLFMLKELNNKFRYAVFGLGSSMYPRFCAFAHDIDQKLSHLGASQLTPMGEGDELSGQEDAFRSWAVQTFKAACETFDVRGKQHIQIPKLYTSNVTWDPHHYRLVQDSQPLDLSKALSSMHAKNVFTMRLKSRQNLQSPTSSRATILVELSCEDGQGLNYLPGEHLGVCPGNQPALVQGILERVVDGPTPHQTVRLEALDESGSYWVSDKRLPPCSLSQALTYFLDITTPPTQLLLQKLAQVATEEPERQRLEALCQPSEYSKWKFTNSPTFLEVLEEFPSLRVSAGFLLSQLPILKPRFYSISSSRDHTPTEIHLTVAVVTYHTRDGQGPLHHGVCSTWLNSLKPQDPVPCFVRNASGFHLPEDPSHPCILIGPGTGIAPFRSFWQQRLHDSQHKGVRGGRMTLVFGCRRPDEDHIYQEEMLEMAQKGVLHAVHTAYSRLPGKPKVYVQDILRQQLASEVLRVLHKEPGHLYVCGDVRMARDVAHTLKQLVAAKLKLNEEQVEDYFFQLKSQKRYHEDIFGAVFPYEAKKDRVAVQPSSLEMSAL
Chain of Nitric oxide synthase 1 (P29475 whole entry): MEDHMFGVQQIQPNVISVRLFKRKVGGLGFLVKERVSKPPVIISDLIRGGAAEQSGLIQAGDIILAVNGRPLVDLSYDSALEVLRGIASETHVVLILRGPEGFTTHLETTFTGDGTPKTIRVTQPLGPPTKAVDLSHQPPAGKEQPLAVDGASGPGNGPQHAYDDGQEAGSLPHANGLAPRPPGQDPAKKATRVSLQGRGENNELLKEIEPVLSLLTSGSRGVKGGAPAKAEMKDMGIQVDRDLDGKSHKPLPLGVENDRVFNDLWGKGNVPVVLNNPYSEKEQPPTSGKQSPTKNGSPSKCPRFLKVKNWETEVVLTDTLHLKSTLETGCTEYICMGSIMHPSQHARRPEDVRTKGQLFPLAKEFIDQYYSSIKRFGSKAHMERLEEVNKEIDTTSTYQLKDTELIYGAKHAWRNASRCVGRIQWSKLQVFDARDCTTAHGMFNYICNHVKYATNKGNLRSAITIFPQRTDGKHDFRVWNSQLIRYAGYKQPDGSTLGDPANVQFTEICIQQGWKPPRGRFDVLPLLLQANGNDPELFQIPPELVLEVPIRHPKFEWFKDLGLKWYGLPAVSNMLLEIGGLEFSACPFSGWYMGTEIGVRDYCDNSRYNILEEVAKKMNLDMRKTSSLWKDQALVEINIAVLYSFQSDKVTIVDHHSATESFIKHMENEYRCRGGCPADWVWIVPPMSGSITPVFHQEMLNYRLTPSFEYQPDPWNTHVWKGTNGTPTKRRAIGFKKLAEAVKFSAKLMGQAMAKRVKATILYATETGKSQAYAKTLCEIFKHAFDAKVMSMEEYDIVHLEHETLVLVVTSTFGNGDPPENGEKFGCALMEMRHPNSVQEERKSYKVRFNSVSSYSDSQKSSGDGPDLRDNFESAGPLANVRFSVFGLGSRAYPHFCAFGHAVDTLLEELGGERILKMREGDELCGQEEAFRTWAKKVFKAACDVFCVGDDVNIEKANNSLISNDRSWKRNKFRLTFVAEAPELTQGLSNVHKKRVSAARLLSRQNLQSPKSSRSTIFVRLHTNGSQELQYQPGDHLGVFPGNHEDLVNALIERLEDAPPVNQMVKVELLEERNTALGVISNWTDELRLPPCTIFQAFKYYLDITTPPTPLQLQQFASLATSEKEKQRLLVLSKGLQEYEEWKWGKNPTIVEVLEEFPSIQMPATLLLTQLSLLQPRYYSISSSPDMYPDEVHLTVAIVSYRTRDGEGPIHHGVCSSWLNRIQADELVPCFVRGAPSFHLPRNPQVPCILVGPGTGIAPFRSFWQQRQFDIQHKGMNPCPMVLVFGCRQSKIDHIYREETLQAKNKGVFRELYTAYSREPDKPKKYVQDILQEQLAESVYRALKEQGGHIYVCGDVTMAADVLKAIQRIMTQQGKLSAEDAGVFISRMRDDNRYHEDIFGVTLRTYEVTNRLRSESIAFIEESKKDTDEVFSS

`CC1CCN=C(N)C1` (configuration not stated) showed an ED50 [1] of 0.5 mg/kg and a pIC50 [2] of 7.43.
In the case of `C[C@H]1CC(N)=N[C@H]2CCCC[C@H]21`, the pIC50 [3] was under 5.30, the pIC50 [4] was 6.21 and the pIC50 [2] was under 5.30.
For `C[C@@H]1CC(N)=N[C@@H]2CCCCC[C@H]12`, the pIC50 [3] was 5.35, the Selectivity [5] was 5.2 and the pIC50 [4] was 5.89. It also gave a pIC50 [2] of 6.07.
`C[C@@H]1CC(N)=N[C@@H]2CCC[C@H]12` (stereo in doubt; 10) [listing 1 of 2 here] showed a Selectivity [5] of 31.
`C[C@@H]1CC(N)=N[C@@H]2CCCC[C@H]12` gave an inhibition in vivo at 10 mg/kg [6] of 57%, an inhibition in vivo at 10 mg/kg [7] of 69% and an inhibition in vivo at 10 mg/kg [8] of 74%. For the same compound, the inhibition in vivo at 10 mg/kg [9] was 42%, the pIC50 [3] was 6.08 and the Selectivity [5] was 37. The pIC50 [4] was 7.28, the ED50 [1] was 0.19 mg/kg and the pIC50 [2] was 7.66.
`N=C1CCCCN1` gave a pIC50 [3] of 6.20 and a pIC50 [2] of 6.52.
With `C[C@@H]1CC(N)=N[C@@H]2CCC[C@H]12` (stereo in doubt; 10a) [listing 1 of 2 here] the Selectivity [5] was 40.
For `NC1=N[C@H]2CCCC[C@H]2CC1`, the pIC50 [3] was 4.90, the Selectivity [5] was 67 and the pIC50 [4] was 6.61. For the same compound, the pIC50 [2] was 6.73.
For `NC1=N[C@H]2CCCC[C@@H]2CC1`, the pIC50 [3] was 5.26, the pIC50 [4] was 6.28 and the pIC50 [2] was 6.28.
For `C[C@@H]1CC(N)=N[C@@H]2CCC[C@H]12` (stereo in doubt; 10) [listing 2 of 2 here], the pIC50 [3] was 6.33, the pIC50 [4] was 7.51 and the pIC50 [2] was 7.82.
Work on `NC1=Nc2ccccc2CC1` yielded a pIC50 [3] of 4.07, a Selectivity [5] of 6.1 and a pIC50 [4] of 5.31. The pIC50 [2] was 4.85.
Work on `C[C@H]1CC(N)=N[C@H]2CCC[C@H]21` yielded a pIC50 [3] of 6.06, a Selectivity [5] of 6.5 and a pIC50 [4] of 7.44. The pIC50 [2] was 6.88.
Compound `C[C@@H]1CC(N)=N[C@H]2CCCC[C@@H]12` has a pIC50 [3] of 5.70, a Selectivity [5] of 52 and a pIC50 [4] of 6.72. The pIC50 [2] was 7.42.
With `C[C@@H]1CC(N)=N[C@@H]2CCC[C@H]12` (stereo in doubt; 10a) [listing 2 of 2 here] the inhibition in vivo at 10 mg/kg [6] was 95%, the inhibition in vivo at 10 mg/kg [7] was 80% and the inhibition in vivo at 10 mg/kg [8] was 52%. For the same compound, the inhibition in vivo at 10 mg/kg [9] was 39%, the pIC50 [3] was 6.44 and the pIC50 [4] was 7.68. The ED50 [1] was 0.25 mg/kg and the pIC50 [2] was 8.05.
